Results: ChEMBL document CHEMBL5705890, “Antitumor activity of an allosteric inhibitor of centromere-associated protein-E” (Proc Natl Acad Sci U S A, 2010)

Assays:
SCC-15 = experiment: Anticancer activity against human SCC-15 cells assessed as cell growth inhibition measured after 72 hrs by DAPI staining based analysis; format: functional
MC-IXC = experiment: Anticancer activity against human MC-IXC cells assessed as cell growth inhibition measured after 72 hrs by DAPI staining based analysis; format: functional
NCI-N87 = experiment: Anticancer activity against human NCI-N87 cells assessed as cell growth inhibition measured after 72 hrs by DAPI staining based analysis; format: functional
A549 = experiment: Anticancer activity against human A549 cells assessed as cell growth inhibition measured after 72 hrs by DAPI staining based analysis; format: functional
Procedure, shortened: (§1)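 Cells were seeded and, after 24 h, DNA content was read as T0. Cells were then exposed to varying drug concentrations for a further 72 h (T72). Fixed cells were DAPI-stained and DNA content measured by automated imaging. T72 values were normalized to T0. GI50 is the concentration giving 50% growth inhibition between T0 and Ymax, obtained by curve fitting.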

A-427 [1] = experiment: Anticancer activity against human A-427 cells assessed as cell growth inhibition measured after 72 hrs by DAPI staining based analysis; format: functional; procedure, shortened: as §1
[2] = molecular target: Centromere-associated protein E (Homo sapiens, UniProt Q02224, I182L); experiment: Binding affinity to human CENP-E I182L mutant assessed as inhibition constant
Centromere-associated protein E (Homo sapiens, UniProt Q02224, I182L), sequence (Q02224 whole entry I182L): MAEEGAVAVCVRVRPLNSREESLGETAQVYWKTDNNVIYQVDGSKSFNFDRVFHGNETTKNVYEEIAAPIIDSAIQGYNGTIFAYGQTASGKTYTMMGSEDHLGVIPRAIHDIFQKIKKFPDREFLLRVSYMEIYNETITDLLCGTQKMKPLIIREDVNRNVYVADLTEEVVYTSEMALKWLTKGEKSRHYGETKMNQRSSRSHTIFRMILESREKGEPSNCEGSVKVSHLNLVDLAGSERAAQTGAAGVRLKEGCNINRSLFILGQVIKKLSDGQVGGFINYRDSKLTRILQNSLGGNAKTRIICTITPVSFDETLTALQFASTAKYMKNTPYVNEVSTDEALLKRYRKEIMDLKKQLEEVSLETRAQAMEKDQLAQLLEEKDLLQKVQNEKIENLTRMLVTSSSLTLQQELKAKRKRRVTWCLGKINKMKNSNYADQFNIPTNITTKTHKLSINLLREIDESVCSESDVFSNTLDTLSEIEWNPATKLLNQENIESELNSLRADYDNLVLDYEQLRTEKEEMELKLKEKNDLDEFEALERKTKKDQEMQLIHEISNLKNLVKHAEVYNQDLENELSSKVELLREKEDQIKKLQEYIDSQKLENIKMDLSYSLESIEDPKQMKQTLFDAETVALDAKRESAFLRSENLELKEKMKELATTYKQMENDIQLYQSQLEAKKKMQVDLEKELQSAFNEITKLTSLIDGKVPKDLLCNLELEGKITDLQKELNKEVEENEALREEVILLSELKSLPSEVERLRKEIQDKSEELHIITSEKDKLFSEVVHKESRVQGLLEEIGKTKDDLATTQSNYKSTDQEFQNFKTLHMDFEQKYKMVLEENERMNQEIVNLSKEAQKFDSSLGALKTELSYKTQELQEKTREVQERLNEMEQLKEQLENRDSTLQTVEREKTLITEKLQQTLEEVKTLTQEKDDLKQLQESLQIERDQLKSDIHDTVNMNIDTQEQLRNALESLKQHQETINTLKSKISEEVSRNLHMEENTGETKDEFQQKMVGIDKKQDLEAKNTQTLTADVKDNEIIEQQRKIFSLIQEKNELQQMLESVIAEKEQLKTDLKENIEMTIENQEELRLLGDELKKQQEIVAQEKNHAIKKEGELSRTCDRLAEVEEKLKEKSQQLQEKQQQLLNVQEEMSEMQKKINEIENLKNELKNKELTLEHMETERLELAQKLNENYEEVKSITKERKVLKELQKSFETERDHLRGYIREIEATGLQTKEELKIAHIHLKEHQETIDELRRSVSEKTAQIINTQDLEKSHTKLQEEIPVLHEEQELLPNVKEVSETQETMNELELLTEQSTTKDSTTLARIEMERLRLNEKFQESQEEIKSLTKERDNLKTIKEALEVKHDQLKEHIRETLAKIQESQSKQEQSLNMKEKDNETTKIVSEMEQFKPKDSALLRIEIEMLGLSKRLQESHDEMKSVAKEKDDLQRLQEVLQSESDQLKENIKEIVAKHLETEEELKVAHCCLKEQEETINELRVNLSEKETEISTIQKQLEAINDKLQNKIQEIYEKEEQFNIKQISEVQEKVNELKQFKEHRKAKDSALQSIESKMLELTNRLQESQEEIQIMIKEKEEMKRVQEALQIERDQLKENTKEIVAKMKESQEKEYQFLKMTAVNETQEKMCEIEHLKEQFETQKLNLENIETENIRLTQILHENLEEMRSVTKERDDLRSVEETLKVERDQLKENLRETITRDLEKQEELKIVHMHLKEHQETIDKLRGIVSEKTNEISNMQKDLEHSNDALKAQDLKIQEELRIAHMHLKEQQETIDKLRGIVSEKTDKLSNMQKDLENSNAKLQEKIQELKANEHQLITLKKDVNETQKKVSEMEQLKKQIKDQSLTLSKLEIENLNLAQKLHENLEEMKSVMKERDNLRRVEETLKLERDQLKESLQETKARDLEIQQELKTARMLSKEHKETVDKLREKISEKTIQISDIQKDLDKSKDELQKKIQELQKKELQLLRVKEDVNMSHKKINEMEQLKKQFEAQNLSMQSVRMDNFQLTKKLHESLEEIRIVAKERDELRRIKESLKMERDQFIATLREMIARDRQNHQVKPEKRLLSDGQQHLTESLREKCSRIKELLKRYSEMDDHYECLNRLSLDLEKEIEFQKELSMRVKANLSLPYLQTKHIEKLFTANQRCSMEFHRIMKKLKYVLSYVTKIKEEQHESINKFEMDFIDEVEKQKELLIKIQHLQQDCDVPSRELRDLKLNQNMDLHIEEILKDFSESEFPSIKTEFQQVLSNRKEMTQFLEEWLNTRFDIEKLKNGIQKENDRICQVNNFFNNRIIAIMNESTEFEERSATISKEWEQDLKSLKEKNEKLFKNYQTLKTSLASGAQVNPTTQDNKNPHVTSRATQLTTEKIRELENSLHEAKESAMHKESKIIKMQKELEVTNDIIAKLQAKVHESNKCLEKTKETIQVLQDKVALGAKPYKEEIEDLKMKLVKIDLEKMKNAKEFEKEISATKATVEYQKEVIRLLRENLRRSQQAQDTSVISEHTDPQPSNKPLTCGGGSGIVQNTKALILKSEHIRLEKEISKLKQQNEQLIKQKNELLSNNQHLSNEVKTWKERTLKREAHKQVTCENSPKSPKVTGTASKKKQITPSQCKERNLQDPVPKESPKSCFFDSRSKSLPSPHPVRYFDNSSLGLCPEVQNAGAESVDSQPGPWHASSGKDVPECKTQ

SW48 = experiment: Anticancer activity against human SW48 cells assessed as cell growth inhibition measured after 72 hrs by DAPI staining based analysis; format: functional
[3] = Anticancer activity against human SKO-007 cells assessed as cell doubling measured for 72 hrs by DAPI staining based analysis; format: functional
SNU-16 = experiment: Anticancer activity against human SNU-16 cells assessed as cell growth inhibition measured after 72 hrs by DAPI staining based analysis; format: functional
SiHa = experiment: Anticancer activity against human SiHa cells assessed as cell growth inhibition measured after 72 hrs by DAPI staining based analysis; format: functional
MIA PaCa-2 = experiment: Anticancer activity against human MIA PaCa-2 cells assessed as cell doubling measured for 72 hrs by DAPI staining based analysis; format: functional
NCI-H187 = experiment: Anticancer activity against human NCI-H187 cells assessed as cell doubling measured for 72 hrs by DAPI staining based analysis; format: functional
K562 = experiment: Anticancer activity against human K562 cells assessed as cell doubling measured for 72 hrs by DAPI staining based analysis; format: functional
SW1783 = experiment: Anticancer activity against human SW1783 cells assessed as cell growth inhibition measured after 72 hrs by DAPI staining based analysis; format: functional
UMUC3 = experiment: Anticancer activity against human UM-UC-3 cells assessed as cell growth inhibition measured after 72 hrs by DAPI staining based analysis; format: functional
MX1 = experiment: Anticancer activity against human MX1 cells assessed as cell growth inhibition measured after 72 hrs by DAPI staining based analysis; format: functional
CAL-27 = experiment: Anticancer activity against human CAL-27 cells assessed as cell doubling measured for 72 hrs by DAPI staining based analysis; format: functional
MDA-MB-231 [4] = experiment: Antitumor activity against human MDA-MB-231 cells in xenograft model assessed as tumor growth delay at 125 mg/kg relative to control; format: functional
MC-CAR = experiment: Anticancer activity against human MC-CAR cells assessed as cell doubling measured for 72 hrs by DAPI staining based analysis; format: functional
RPMI-2650 = experiment: Anticancer activity against human RPMI-2650 cells assessed as cell doubling measured for 72 hrs by DAPI staining based analysis; format: functional
DU-145 = experiment: Anticancer activity against human DU-145 cells assessed as cell growth inhibition measured after 72 hrs by DAPI staining based analysis; format: functional
Procedure, shortened: (§2)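 Cells seeded, DAPI-stained DNA content of fixed cells read by imaging 24 h after seeding (T0), and again after a further 72 h exposure to a range of drug concentrations (T72). T72 values were normalized to T0. Curve fits gave the concentration producing 50% growth inhibition relative to T0 and Ymax (GI50).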

SW1417 = experiment: Anticancer activity against human SW1417 cells assessed as cell doubling measured for 72 hrs by DAPI staining based analysis; format: functional
KM12 = experiment: Anticancer activity against human KM12 cells assessed as cell growth inhibition measured after 72 hrs by DAPI staining based analysis; format: functional
BT-20 = experiment: Anticancer activity against human BT-20 cells assessed as cell doubling measured for 72 hrs by DAPI staining based analysis; format: functional
SK-N-AS = experiment: Anticancer activity against human SK-N-AS cells assessed as cell growth inhibition measured after 72 hrs by DAPI staining based analysis; format: functional
[5] = Anticancer activity against human SW579 cells assessed as cell doubling measured for 72 hrs by DAPI staining based analysis; format: functional
OVCAR-5 = experiment: Anticancer activity against human OVCAR-5 cells assessed as cell growth inhibition measured after 72 hrs by DAPI staining based analysis; format: functional
HCT-116 = experiment: Anticancer activity against human HCT-116 cells assessed as cell doubling measured for 72 hrs by DAPI staining based analysis; format: functional
MDA-MB-231 [6] = experiment: Antitumor activity against human MDA-MB-231 cells in xenograft model assessed as difference between median time to endpoint time of treated versus control group at 125 mg/kg; format: functional
CRO-AP2 = experiment: Anticancer activity against human CRO-AP2 cells assessed as cell growth inhibition measured after 72 hrs by DAPI staining based analysis; format: functional; procedure, shortened: as §2
SK-NEP-1 = experiment: Anticancer activity against human SK-NEP-1 cells assessed as cell doubling measured for 72 hrs by DAPI staining based analysis; format: functional
T47D = experiment: Anticancer activity against human T47D cells assessed as cell growth inhibition measured after 72 hrs by DAPI staining based analysis; format: functional
HN5 = experiment: Anticancer activity against human HN5 cells assessed as cell doubling measured for 72 hrs by DAPI staining based analysis; format: functional
OV-90 = experiment: Anticancer activity against human OV-90 cells assessed as cell doubling measured for 72 hrs by DAPI staining based analysis; format: functional
SW684 = experiment: Anticancer activity against human SW684 cells assessed as cell doubling measured for 72 hrs by DAPI staining based analysis; format: functional
SNU1 = experiment: Anticancer activity against human SNU1 cells assessed as cell doubling measured for 72 hrs by DAPI staining based analysis; format: functional
A-427 [7] = experiment: Anticancer activity against human A-427 cells assessed as cell doubling measured for 72 hrs by DAPI staining based analysis; format: functional
CWR22R = experiment: Anticancer activity against human 22Rv1 cells assessed as cell growth inhibition measured after 72 hrs by DAPI staining based analysis; format: functional; procedure, shortened: as §1
OVCAR-4 = experiment: Anticancer activity against human OVCAR-4 cells assessed as cell growth inhibition measured after 72 hrs by DAPI staining based analysis; format: functional
[8] = molecular target: Centromere-associated protein E (Mus musculus, UniProt Q6RT24); experiment: Binding affinity to wild-type mouse CENP-E assessed as inhibition constant
Centromere-associated protein E (Mus musculus, UniProt Q6RT24), sequence (Q6RT24 whole entry): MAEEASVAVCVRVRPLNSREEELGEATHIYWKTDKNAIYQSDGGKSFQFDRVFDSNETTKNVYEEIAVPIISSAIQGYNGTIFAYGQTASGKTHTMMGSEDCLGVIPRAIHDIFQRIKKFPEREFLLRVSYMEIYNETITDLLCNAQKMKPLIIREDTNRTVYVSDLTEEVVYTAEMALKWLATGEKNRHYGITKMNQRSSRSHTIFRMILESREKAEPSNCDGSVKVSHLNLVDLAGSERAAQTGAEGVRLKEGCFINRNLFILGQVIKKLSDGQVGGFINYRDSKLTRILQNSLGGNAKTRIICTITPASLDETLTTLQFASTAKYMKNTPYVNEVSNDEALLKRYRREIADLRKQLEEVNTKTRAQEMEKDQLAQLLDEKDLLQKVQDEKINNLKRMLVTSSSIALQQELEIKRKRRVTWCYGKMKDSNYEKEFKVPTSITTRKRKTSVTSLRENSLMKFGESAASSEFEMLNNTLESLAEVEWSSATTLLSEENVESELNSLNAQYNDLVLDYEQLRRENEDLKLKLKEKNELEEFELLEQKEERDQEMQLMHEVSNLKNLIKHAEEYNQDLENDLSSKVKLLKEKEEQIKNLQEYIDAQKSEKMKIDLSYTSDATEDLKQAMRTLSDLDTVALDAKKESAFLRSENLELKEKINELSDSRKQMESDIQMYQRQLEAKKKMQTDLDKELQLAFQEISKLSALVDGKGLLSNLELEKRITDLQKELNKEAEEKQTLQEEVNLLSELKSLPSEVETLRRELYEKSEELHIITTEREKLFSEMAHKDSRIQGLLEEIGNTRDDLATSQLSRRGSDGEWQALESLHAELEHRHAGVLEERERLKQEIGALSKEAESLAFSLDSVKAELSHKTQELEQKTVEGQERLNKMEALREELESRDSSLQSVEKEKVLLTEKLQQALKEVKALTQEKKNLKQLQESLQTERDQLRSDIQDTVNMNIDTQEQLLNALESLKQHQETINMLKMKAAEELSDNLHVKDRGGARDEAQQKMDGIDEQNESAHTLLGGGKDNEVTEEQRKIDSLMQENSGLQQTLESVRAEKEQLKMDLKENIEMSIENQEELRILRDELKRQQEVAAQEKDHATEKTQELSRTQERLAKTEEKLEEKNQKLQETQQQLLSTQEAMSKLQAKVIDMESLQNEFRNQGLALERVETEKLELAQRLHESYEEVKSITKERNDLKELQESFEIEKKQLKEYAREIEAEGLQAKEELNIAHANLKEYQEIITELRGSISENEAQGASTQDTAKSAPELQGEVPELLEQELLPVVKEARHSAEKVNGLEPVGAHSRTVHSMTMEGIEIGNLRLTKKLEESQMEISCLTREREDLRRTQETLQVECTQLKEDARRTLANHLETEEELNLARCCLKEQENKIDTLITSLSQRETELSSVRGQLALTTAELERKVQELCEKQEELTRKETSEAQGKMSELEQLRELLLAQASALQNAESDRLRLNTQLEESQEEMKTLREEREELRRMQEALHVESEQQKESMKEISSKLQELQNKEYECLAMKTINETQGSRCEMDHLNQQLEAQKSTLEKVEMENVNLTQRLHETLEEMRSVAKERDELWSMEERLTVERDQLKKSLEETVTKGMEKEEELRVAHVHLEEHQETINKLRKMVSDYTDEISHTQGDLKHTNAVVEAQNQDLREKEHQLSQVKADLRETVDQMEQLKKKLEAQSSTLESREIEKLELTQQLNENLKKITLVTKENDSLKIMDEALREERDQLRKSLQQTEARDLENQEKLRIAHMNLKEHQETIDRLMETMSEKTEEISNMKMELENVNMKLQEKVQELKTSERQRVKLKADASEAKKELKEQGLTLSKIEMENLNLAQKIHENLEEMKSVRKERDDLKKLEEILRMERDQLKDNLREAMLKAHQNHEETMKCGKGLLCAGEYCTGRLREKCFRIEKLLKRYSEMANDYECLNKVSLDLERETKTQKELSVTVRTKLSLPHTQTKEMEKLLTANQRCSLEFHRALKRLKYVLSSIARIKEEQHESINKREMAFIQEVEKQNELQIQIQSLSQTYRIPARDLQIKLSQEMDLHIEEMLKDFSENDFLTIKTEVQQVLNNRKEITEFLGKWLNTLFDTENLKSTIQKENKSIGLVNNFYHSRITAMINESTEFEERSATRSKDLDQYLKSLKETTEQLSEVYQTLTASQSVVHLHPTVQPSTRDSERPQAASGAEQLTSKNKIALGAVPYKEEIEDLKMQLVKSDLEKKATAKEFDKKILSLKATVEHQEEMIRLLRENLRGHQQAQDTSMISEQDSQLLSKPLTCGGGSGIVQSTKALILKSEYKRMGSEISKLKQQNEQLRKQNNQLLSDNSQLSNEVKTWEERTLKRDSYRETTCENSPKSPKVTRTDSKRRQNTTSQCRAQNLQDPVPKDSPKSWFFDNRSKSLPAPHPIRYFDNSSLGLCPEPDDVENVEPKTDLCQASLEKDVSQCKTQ

GI50 (A549): 21 nM
Ki [2]: 14 nM
GI50 (SW48): 25 nM
GI50 (SNU-16): 18 nM
GI50 (SW1783): 34 nM
GI50 (DU-145): 23 nM
GI50 (SK-N-AS): 38 nM
GI50 (OVCAR-5): 34 nM
GI50 (T47D): 29 nM
GI50 (OVCAR-4): 30 nM
Ki [8]: 67 nM
Structure (SMILES): CC(C)Oc1ccc(C(=O)N[C@H](CNC(=O)CN(C)C)Cc2ccc(-c3cn4cccc([C@H](C)O)c4n3)cc2)cc1Cl [GSK-923295A]
GI50 (SCC-15): 63 nM
GI50 (MC-IXC): 27 nM
GI50 (NCI-N87): 29 nM
GI50 (A-427 [1]): 97 nM
Activity [3]: 1.01
GI50 (SiHa): 29 nM
Activity (MIA PaCa-2): 3.72
Activity (NCI-H187): 2.08
Activity (K562): 3.52
GI50 (UMUC3): 23 nM
GI50 (MX1): 30 nM
Activity (CAL-27): 2.55
Activity (MDA-MB-231 [4]): 99%
Activity (MC-CAR): 2.03
Activity (RPMI-2650): 3
Activity (SW1417): 1.94
GI50 (KM12): 56 nM
Activity (BT-20): 4.17
Activity [5]: 1.41
Activity (HCT-116): 4.11
Time (MDA-MB-231 [6]): 47.1 days
GI50 (CRO-AP2): 51 nM
Activity (SK-NEP-1): 1.74
Activity (HN5): 3.38
Activity (OV-90): 1.87
Activity (SW684): 1.13
Activity (SNU1): 2.64
Activity (A-427 [7]): 2.46
GI50 (CWR22R): 29 nM
